Legend:
HCT-116 [1] = assay: Growth inhibition of human HCT116 cells assessed as cell growth at 1 uM relative to untreated control; assay type: functional; settings: read-out: Activity
Summary of the method: (§1)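 Run externally at the National Cancer Institute as a 59-cell-line panel screen, with concentrations up to 100 μM. Growth was scored relative to control, where negative growth or total cell kill was possible. Data are in the Supporting Information.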

HCT-116 [2] = assay: Growth inhibition of human HCT116 cells; assay type: functional; summary of the method: as §1
MDA-MB-231 = assay: Growth inhibition of human MDA-MB-231 cells assessed as cell growth at 10 uM relative to untreated control; assay type: functional; settings: read-out: Activity
PC-3 [3] = assay: Drug uptake in cytoplasm of human PC3 cells at 5 uM by confocal microscopy; assay type: ADME, cell-based; settings: pc-3, 5 µM
Summary of the method: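 PC-3 cells were plated overnight on fibronectin/[…]-coated slides and treated with 5 μM compound or DMSO for 1-6 h. Cells were PBS-washed, fixed in 4% formaldehyde, and stained with propidium iodide (nuclei) and anti-DNMT3a or anti-DNMT3b antibody. The compound was excited at 725 nm by multiphoton laser and imaged through a 500-550 nm filter by confocal microscopy.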

OVCAR-5 = assay: Growth inhibition of human OVCAR5 cells; assay type: functional
PC-3 [4] = assay: Growth inhibition of human PC3 cells assessed as cell growth at 1 nM relative to untreated control; assay type: functional; settings: read-out: Activity
SNB-75 = assay: Growth inhibition of human SNB75 cells assessed as cell growth at 100 nM relative to untreated control; assay type: functional; settings: read-out: Activity
CCRF-CEM [5] = assay: Growth inhibition of human CCRF-CEM cells assessed as cell growth at 1 uM relative to untreated control; assay type: functional; settings: read-out: Activity
HOP-92 [6] = assay: Growth inhibition of human HOP92 cells assessed as cell growth at 1 uM relative to untreated control; assay type: functional; settings: read-out: Activity; summary of the method: as §1
SR [7] = assay: Growth inhibition of human SR cells assessed as cell growth at 10 nM relative to untreated control; assay type: functional; settings: read-out: Activity
[8] = Growth inhibition of human Hs 578T cells assessed as cell growth at 100 nM relative to untreated control; assay type: functional; settings: read-out: Activity
UO-31 [9] = assay: Growth inhibition of human UO31 cells assessed as cell growth at 10 nM relative to untreated control; assay type: functional; settings: read-out: Activity
SNB-19 = assay: Growth inhibition of human SNB19 cells assessed as cell growth at 10 nM relative to untreated control; assay type: functional; settings: read-out: Activity
NCI-H460 [10] = assay: Growth inhibition of human NCI-H460 cells assessed as cell growth at 10 uM relative to untreated control; assay type: functional; settings: read-out: Activity
SK-MEL-5 [11] = assay: Growth inhibition of human SK-MEL-5 cells assessed as cell growth at 1 uM relative to untreated control; assay type: functional; settings: read-out: Activity
UACC-257 = assay: Growth inhibition of human UACC257 cells; assay type: functional
COLO 205 = assay: Growth inhibition of human COLO205 cells assessed as cell growth at 10 nM relative to untreated control; assay type: functional; settings: read-out: Activity
BT-549 = assay: Growth inhibition of human BT549 cells; assay type: functional
MDA-MB-435 [12] = assay: Growth inhibition of human MDA-MB-435 cells assessed as cell growth at 10 nM relative to untreated control; assay type: functional; settings: read-out: Activity
SK-MEL-5 [13] = assay: Growth inhibition of human SK-MEL-5 cells assessed as cell growth at 1 nM relative to untreated control; assay type: functional; settings: read-out: Activity
CCRF-CEM [14] = assay: Growth inhibition of human CCRF-CEM cells assessed as cell growth at 1 nM relative to untreated control; assay type: functional; settings: read-out: Activity
A549 = assay: Growth inhibition of human A549 cells assessed as cell growth at 100 nM relative to untreated control; assay type: functional; settings: read-out: Activity
CAKI-1 = assay: Growth inhibition of human Caki1 cells assessed as cell growth at 10 nM relative to untreated control; assay type: functional; settings: read-out: Activity; summary of the method: as §1
SK-MEL-28 = assay: Growth inhibition of human SK-MEL-28 cells assessed as cell growth at 1 nM relative to untreated control; assay type: functional; settings: read-out: Activity
K562 = assay: Growth inhibition of human K562 cells assessed as cell growth at 1 uM relative to untreated control; assay type: functional; settings: read-out: Activity
OVCAR-8 = assay: Growth inhibition of human OVCAR8 cells assessed as cell growth at 10 uM relative to untreated control; assay type: functional; settings: read-out: Activity
Malme-3M = assay: Growth inhibition of human MALME-3M cells assessed as cell growth at 100 nM relative to untreated control; assay type: functional; settings: read-out: Activity
U-251 [15] = assay: Growth inhibition of human U251 cells assessed as cell growth at 1 nM relative to untreated control; assay type: functional; settings: read-out: Activity
SF-268 = assay: Growth inhibition of human SF268 cells assessed as cell growth at 1 nM relative to untreated control; assay type: functional; settings: read-out: Activity
SR [16] = assay: Growth inhibition of human SR cells assessed as cell growth at 100 nM relative to untreated control; assay type: functional; settings: read-out: Activity
MDA-MB-435 [17] = assay: Growth inhibition of human MDA-MB-435 cells assessed as cell growth at 100 nM relative to untreated control; assay type: functional; settings: read-out: Activity
M14 = assay: Growth inhibition of human M14 cells assessed as cell growth at 10 nM relative to untreated control; assay type: functional; settings: read-out: Activity
HCC 2998 = assay: Growth inhibition of human HCC2998 cells assessed as cell growth at 100 nM relative to untreated control; assay type: functional; settings: read-out: Activity; summary of the method: as §1
[18] = Growth inhibition of human […] cells assessed as cell growth at 10 nM relative to untreated control; assay type: functional; settings: read-out: Activity
HT-29 = assay: Growth inhibition of human HT-29 cells assessed as cell growth at 10 nM relative to untreated control; assay type: functional; settings: read-out: Activity
HL-60(TB) = assay: Growth inhibition of human HL-60(TB) cells assessed as cell growth at 10 nM relative to untreated control; assay type: functional; settings: read-out: Activity
SF-295 = assay: Growth inhibition of human SF295 cells assessed as cell growth at 1 nM relative to untreated control; assay type: functional; settings: read-out: Activity
T47D = assay: Growth inhibition of human T47D cells assessed as cell growth at 1 uM relative to untreated control; assay type: functional; settings: read-out: Activity
NCI/ADR-RES = assay: Growth inhibition of human NCI/ADR-RES cells; assay type: functional
CCRF-CEM [19] = assay: Growth inhibition of human CCRF-CEM cells assessed as cell growth at 10 uM relative to untreated control; assay type: functional; settings: read-out: Activity
HOP-92 [20] = assay: Growth inhibition of human HOP92 cells assessed as cell growth at 10 nM relative to untreated control; assay type: functional; settings: read-out: Activity; summary of the method: as §1
DU-145 = assay: Growth inhibition of human DU145 cells assessed as cell growth at 1 nM relative to untreated control; assay type: functional; settings: read-out: Activity; summary of the method: as §1
NCI-H226 = assay: Growth inhibition of human NCI-H226 cells assessed as cell growth at 10 uM relative to untreated control; assay type: functional; settings: read-out: Activity
NCI-H460 [21] = assay: Growth inhibition of human NCI-H460 cells assessed as cell growth at 10 nM relative to untreated control; assay type: functional; settings: read-out: Activity
UO-31 [22] = assay: Growth inhibition of human UO31 cells assessed as cell growth at 10 uM relative to untreated control; assay type: functional; settings: read-out: Activity
U-251 [23] = assay: Growth inhibition of human U251 cells assessed as cell growth at 10 nM relative to untreated control; assay type: functional; settings: read-out: Activity
[24] = read-out: LC50 (the source's name)

SMILES: COc1ccc2c(c1)[nH]c1c(C)c(OS(=O)(=O)c3cccc4c(N(C)C)cccc34)ccc12
- growth at 1 µM (HCT-116 [1]): 25%
- GI50 (HCT-116 [2]): 4.38 µM
- TGI (HCT-116 [2]): > 100 µM
- CC50 (HCT-116 [2]; [24]): > 100 µM
- growth at 10 µM (MDA-MB-231): 40%
- Drug uptake (PC-3 [3]): Active
- GI50 (OVCAR-5): 56.1 µM
- TGI (OVCAR-5): > 100 µM
- CC50 (OVCAR-5; [24]): > 100 µM
- growth at 0.001 µM (PC-3 [4]): 101%
- growth at 0.1 µM (SNB-75): 99%
- growth at 1 µM (CCRF-CEM [5]): 1%
- growth at 1 µM (HOP-92 [6]): 49%
- growth at 0.01 µM (SR [7]): 91%
- growth at 0.1 µM [8]: 88%
- growth at 0.01 µM (UO-31 [9]): 92%
- growth at 0.01 µM (SNB-19): 88%
- growth at 10 µM (NCI-H460 [10]): -3%
- growth at 1 µM (SK-MEL-5 [11]): -3%
- GI50 (UACC-257): 11.5 µM
- TGI (UACC-257): > 100 µM
- CC50 (UACC-257; [24]): > 100 µM
- growth at 0.01 µM (COLO 205): 94%
- GI50 (BT-549): 5.08 µM
- TGI (BT-549): > 100 µM
- CC50 (BT-549; [24]): > 100 µM
- growth at 0.01 µM (MDA-MB-435 [12]): 95%
- growth at 0.001 µM (SK-MEL-5 [13]): 100%
- growth at 0.001 µM (CCRF-CEM [14]): 99%
- growth at 0.1 µM (A549): 95%
- growth at 0.01 µM (CAKI-1): 86%
- growth at 0.001 µM (SK-MEL-28): 99%
- growth at 1 µM (K562): 5%
- growth at 10 µM (OVCAR-8): 24%
- growth at 0.1 µM (Malme-3M): 85%
- growth at 0.001 µM (U-251 [15]): 100%
- growth at 0.001 µM (SF-268): 102%
- growth at 0.1 µM (SR [16]): 95%
- growth at 0.1 µM (MDA-MB-435 [17]): 83%
- growth at 0.01 µM (M14): 105%
- growth at 0.1 µM (HCC 2998): 78%
- growth at 0.01 µM [18]: 58%
- growth at 0.01 µM (HT-29): 106%
- growth at 0.01 µM (HL-60(TB)): 83%
- growth at 0.001 µM (SF-295): 94%
- growth at 1 µM (T47D): 15%
- GI50 (NCI/ADR-RES): 4.63 µM
- TGI (NCI/ADR-RES): > 100 µM
- CC50 (NCI/ADR-RES; [24]): > 100 µM
- growth at 10 µM (CCRF-CEM [19]): 1%
- growth at 0.01 µM (HOP-92 [20]): 96%
- growth at 0.001 µM (DU-145): 113%
- growth at 10 µM (NCI-H226): 39%
- growth at 0.01 µM (NCI-H460 [21]): 101%
- growth at 10 µM (UO-31 [22]): 24%
- growth at 0.01 µM (U-251 [23]): 98%

Source: ChEMBL document CHEMBL1157638, “Fluorescent epigenetic small molecule induces expression of the tumor suppressor ras-association domain family 1A and inhibits human prostate xenograft” (J Med Chem, 2010)
